In ChEMBL document CHEMBL1147048, “Identification of anti-prion compounds as efficient inhibitors of polyglutamine protein aggregation in a zebrafish model” (J Biol Chem, 2007) one finds Activity data, which are given here for seven compounds.

The source made the active and inactive calls. No cut-off for these calls is given here.

A short description of data set [1]: Suppression of aggregation of poly Q102-GFP mutant expressed in zebrafish embryo by filter trap assay. A digest of the protocol:
(§1)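 AB wild-type embryos were injected at the 1-2 cell stage with Q102-GFP mRNA. They were then kept in E3 with 1% DMSO plus compound (isoproterenol dissolved in water), with the chorion disrupted; controls received solvent alone. After 24 h at 28.5 °C, lysates were heated in 4% SDS/100 mM DTT, filtered through 0.2 µm cellulose acetate, probed with anti-GFP and quantified by densitometry. Solvent control was set to 100%; n=3-5 injections.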

Data set [2] in a line: Inhibition of detergent insoluble aggregation of mutant poly Q102-GFP expressed in zebrafish embryo at 50 uM by filter trap assay. In short, it runs like this:
as §1

Data set [3] has as its system N2a. Nature of the data set: Inhibition of aggregation of poly Q102-GFP in mouse N2a cells by filter trap assay. Format: cell-based.
For data set [4], the species on record is Danio rerio. The data set can be described thus: Effect on suppression of abnormal morphology and death of zebrafish embryo expressing Q102-GFP. Format: organism-based. To be noted: in vivo.
Data set [5] is filed under the species Danio rerio. The data set can be described thus: Suppression of inclusion formation in zebrafish embryo expressing poly Q102-GFP protein after 24 hrs at 1 uM. Format: functional, organism-based.
A short description of data set [6]: Suppression of aggregation of poly Q102-GFP protein expressed in zebrafish embryo at 10 uM by filter trap assay. In short, it runs like this: as §1

In the case of `Nc1c(/N=N/c2ccc(-c3ccc(/N=N/c4cc(S(=O)(=O)O)c5ccccc5c4N)cc3)cc2)cc(S(=O)(=O)O)c2ccccc12`, the result in data set [1] was Active.
Take `O=C(N/N=C/c1ccc2ccccc2c1)c1cccc(Cl)c1`: the result in data set [2] and in data set [3] was Active. For the same compound, the Activity result in data set [4] is given as “Not Active”.
In the case of `Cc1cc(O)c(C)c2sc(N)nc12`, the outcome in data set [1] and in data set [3] was Active. Besides, the Activity result in data set [4] is on record as “Not Active”.
Turning to `COc1cc(/C=N/N=C(N)N)ccc1OCc1c(C)c(C)c(Br)c(C)c1C.Cl`, the result in data set [3] was Active. Besides, in data set [4], the Activity entry is on record as “Not Active”.
Regarding `O=C(N/N=C/c1ccc2ccccc2c1)c1ccc(O)c(O)c1`, the outcome in data set [2] and in data set [3] was Active. In data set [4], the Activity result is listed as “Not Active”.
As for `COc1c(C)c2c(c(O)c1C/C=C(\C)CCC(=O)O)C(=O)OC2`, in data set [5], the result was inactive.
Consider `CC(C)NCC(O)c1ccc(O)c(O)c1` (centres undefined), for which, in data set [6], the result was inactive.
